This is an account of results in ChEMBL document CHEMBL1148198, “Inhibition of HIV-1 envelope-mediated fusion by synthetic batzelladine analogues” (J Nat Prod, 2004).

SMILES strings stand for the structures. The source made the active and inactive calls. No cut-off for these calls is given here.

For the first assay, the system named is Human immunodeficiency virus 1. The assay is described as follows: (§1) Inhibition of HIV1 envelope glycoprotein gp160-mediated cell fusion by cell-cell fusion assay. Put shortly:
(§2)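 Cell-cell fusion driven by HIV-1 Env from LAV (X4) and SF162 (R5) strains. Inhibitor added to wells at increasing concentrations; run in duplicate on at least two separate days. Percent fusion fitted by nonlinear least squares to % fusion = 100/(1 + KA[I]), where KA is the equilibrium association constant for inhibitor binding to gp120.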
For `CCCCCCCCC[C@H]1C[C@H]2CC[C@H]3C(C(=O)OCCCCCCCCOC(=O)C4=C(C)NC5=[N+]6[C@H](CC[C@@H]46)C[C@H](CCCCCCCCC)N5)=C(C)NC(=[N+]23)N1`, the outcome was inactive.
On the same count and under the same terms, to `CCCCCCCCC[C@H]1C[C@H]2CC[C@H]3C(C(=O)OCc4ccc(COC(=O)C5=C(C)NC6=[N+]7[C@H](CC[C@@H]57)C[C@H](CCCCCCCCC)N6)cc4)=C(C)NC(=[N+]23)N1` belongs “inactive”.

Test system in a further assay: not listed separately
The description is as §1. The arrangement: species or system Human immunodeficiency virus 1. Put shortly: as §2
Consider `CCCCCCCCC[C@@H]1C[C@@H]2CC[C@H]3C(C(=O)O[C@@H](C)CCCCC[C@@H]4C[C@@H]5CC[C@@H]6C[C@H](C)NC(=[N+]65)N4)=C(C)NC(=[N+]23)N1`, for which 1.8 µM corresponded to half-maximal inhibition (IC50).
Still for that read-out and setting: to `CCCCCCCCC[C@@H]1C[C@@H]2CC[C@H]3[C@H](C(=O)O[C@H](C)CCCCC[C@@H]4C[C@@H]5CC[C@@H]6C[C@H](C)NC(=[N+]65)N4)[C@@H](C)NC(=[N+]23)N1` belongs 3 µM; to `CCCCCCCCC[C@@H]1C[C@@H]2CC[C@H]3C(C(=O)OC(C)(C)C)=C(C)NC(=[N+]23)N1`, 3.5 µM.
The same measure, in the same setting: to `CCCCCCCCC[C@@H]1C[C@@H]2CCC3=C(C(=O)O[C@H](C)CCCCC[C@@H]4C[C@@H]5CC[C@@H]6C[C@H](C)NC(=[N+]65)N4)[C@@H](C)NC(=[N+]32)N1` belongs 0.8 µM; to `CCCCCCCCC[C@H](O)C[C@@H]1CC[C@H]2C(C(=O)O[C@H](C)CCCCC[C@H]3C[C@H]4CC[C@H]5C[C@@H](C)NC(=[N+]45)N3)=C(C)NC(N)=[N+]12`, 6.2 µM; to `CCCCCCCCC[C@H](O)C[C@@H]1CC[C@H]2C(C(=O)O[C@@H](C)CCCCC[C@@H]3C[C@@H]4CC[C@@H]5C[C@H](C)NC(=[N+]54)N3)=C(C)NC(N)=[N+]12`, 7.7 µM.
Same read-out and setting: the result for `C=CCOC(=O)C1=C(CCCCC[C@@H](C)O[Si](C)(C)C(C)(C)C)NC2=[N+]3[C@H](CC[C@@H]13)C[C@H](C)N2` reads 4.5 µM; that for `CC(=O)CC(=O)O[C@@H](C)CCCCC[C@H]1C[C@H]2CC[C@H]3C[C@@H](C)NC(=[N+]23)N1`, 5.3 µM; that for `CC(=O)CC(=O)O[C@@H](C)CCCCC[C@@H]1C[C@@H]2CC[C@@H]3C[C@H](C)NC(=[N+]32)N1`, 17 µM.
Regarding `CCCCCCCCC[C@@H]1C[C@@H]2CC[C@H]3[C@H](C(=O)O[C@H](C)CCCCC[C@@H]4C[C@@H]5CC[C@@H]6C[C@H](C)NC(=[N+]65)N4)[C@H](C)NC(=[N+]23)N1`, the IC50 – broadly, the concentration needed to halve the response being measured – was determined as 2.5 µM.

A further assay has as its system Human immunodeficiency virus 1. The assay is described as follows: Inhibition of HIV1 envelope glycoprotein gp160-mediated cell fusion at 100 µM by cell-cell fusion assay.
Turning to `CCCCCCCCCC1=C(C(=O)OCc2ccc(COC(=O)C3=C(CCCCCCCCC)NC4=[N+]5[C@H](CC[C@@H]35)C[C@H](CCCCCCC)N4)cc2)[C@@H]2CC[C@@H]3C[C@H](CCCCCCC)NC(=[N+]32)N1`, the outcome was inactive.
The same measure, in the same setting: the result for `CCCCCCCCC[C@H]1C[C@H]2CC[C@H]3C(C(=O)OCc4ccc(COC(=O)C5=C(C)NC6=[N+]7[C@H](CC[C@@H]57)C[C@H](CCCCCCCCC)N6)cc4)=C(C)NC(=[N+]23)N1` reads “inactive”.
